Measurements as given in ChEMBL document CHEMBL5608194, “Novel neuroprotective 5,6-dihydropyrido[2',1':2,3]imidazo[4,5-c]quinoline derivatives acting through cholinesterase inhibition and CB2 signaling modulation” (Eur J Med Chem, 2024).
The source made the active and inactive calls. The rule behind the calls is not given here.

How the values were obtained:
SH-SY5Y [1] = assay: Cytotoxicity against human SH-SY5Y cells at 10 uM; assay type: toxicity, cell-based
Outline: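 SH-SY5Y differentiated to neuron-like phenotype with 10 μM all-trans retinoic acid for 48 h, 20 000 cells/well, then exposed to compound for 72 h (DMSO ≤0.5 %). Propidium iodide exclusion fluorescence; dead-cell proportion expressed relative to Triton X-100 (1 %, 1 min) lysed control.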

SH-SY5Y [2] = assay: Potentiation of MPP+ induced toxicity in human SH-SY5Y cells assessed as increase in cell death at 10 uM; assay type: cell-based
Outline: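 Neuron-like SH-SY5Y co-treated for 24 h with 5 mM MPP+, compound and CB2 inverse agonist AM630 or antagonist SR144528 at 0.1, 1 or 10 μM; CB2 ligands also tested alone and with MPP+; cell death read-out; triplicates on three independent days.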

SH-SY5Y [3] = assay: Neuroprotective activity against ATRA-differentiated and MPP+ induced cell death in human SH-SY5Y cells assessed as cell death at 0.1 uM incubated for 24 hrs by propidium iodide staining based fluorescence assay (reference value: 100%); assay type: functional
Outline: (§1)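 ATRA-differentiated SH-SY5Y co-treated with compound and 5 mM MPP+ for 24 h; cell death by propidium iodide fluorescence, MPP+-treated signal set to 100 %.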

SH-SY5Y [4] = assay: Neuroprotective activity against ATRA-differentiated and 3-NPA induced cell death in human SH-SY5Y cells assessed as cell death at 1 uM incubated for 48 hrs by propidium iodide staining based fluorescence assay (reference value: 100%); assay type: functional
Outline: (§2)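 ATRA-differentiated SH-SY5Y co-treated with compound and 20 mM 3-nitropropionic acid for 48 h; cell death by propidium iodide fluorescence, 3-NPA-treated signal set to 100 %.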

SH-SY5Y [5] = assay: Neuroprotective activity against ATRA-differentiated and MPP+ induced cell death in human SH-SY5Y cells assessed as cell death at 10 uM incubated for 24 hrs by propidium iodide staining based fluorescence assay (reference value: 100%); assay type: functional; outline: as §1
SH-SY5Y [6] = assay: Neuroprotective activity against ATRA-differentiated and 3-NPA induced cell death in human SH-SY5Y cells assessed as cell death at 0.1 uM incubated for 48 hrs by propidium iodide staining based fluorescence assay (reference value: 100%); assay type: functional; outline: as §2
SH-SY5Y [7] = assay: Neuroprotective activity against ATRA-differentiated and 3-NPA induced cell death in human SH-SY5Y cells assessed as cell death at 10 uM incubated for 48 hrs by propidium iodide staining based fluorescence assay (reference value: 100%); assay type: functional; outline: as §2
SH-SY5Y [8] = assay: Neuroprotective activity against ATRA-differentiated and MPP+ induced cell death in human SH-SY5Y cells assessed as cell death at 1 uM incubated for 24 hrs by propidium iodide staining based fluorescence assay (reference value: 100%); assay type: functional; outline: as §1
SH-SY5Y [9] = assay: Cytotoxicity against human SH-SY5Y cells assessed as cell death at 10 uM incubated for 72 hrs by propidium iodide staining based fluorescence assay; assay type: toxicity
Outline: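 SH-SY5Y differentiated to neuron-like phenotype with 10 μM all-trans retinoic acid for 48 h, 20 000 cells/well. Compounds from DMSO stocks (DMSO ≤0.5 %) added, then 72 h exposure. Control wells lysed with 1 % Triton X-100 for 1 min, then all wells stained with propidium iodide for fluorescence read-out. Dead-cell proportion expressed relative to Triton X-100-treated control.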

SH-SY5Y [10] = assay: Inhibition of MPP+ induced mitochondrial superoxide radical production in human SH-SY5Y cells at 10 uM incubated for 24 hrs by MitoSOX staining based microplate reader assay (reference value: 100%); assay type: functional
Outline: (§3)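 Neuron-like SH-SY5Y (20 000 cells/well) co-treated with 5 mM MPP+ and compound for 24 h; plates centrifuged, medium replaced by 5 μM MitoSOX in HBSS, 30 min at 37 °C, fluorescence 500/580 nm; MPP+ signal set to 100 %; triplicates on at least four independent days.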

SH-SY5Y [11] = assay: Neuroprotective activity against ATRA-differentiated and MPP+ induced cell death in human SH-SY5Y cells assessed as cell death at 10 uM by LDH release assay (reference value: 100%); assay type: functional
Outline: (§4)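 ATRA-differentiated SH-SY5Y co-treated with 5 mM MPP+ and compound; cell death by commercial LDH release kit; MPP+ value set to 100 %; triplicates on at least three independent days.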

SH-SY5Y [12] = assay: Inhibition of MPP+ induced mitochondrial depolarization in human SH-SY5Y cells at 1 uM incubated for 2 hrs by JC10 staining based confocal laser scanning microscopy; assay type: functional
Outline: (§5)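 ATRA-differentiated SH-SY5Y co-treated with 5 mM MPP+ and compound for 2 h; mitochondrial membrane potential by JC10 ratiometric red/green signal (plate) and confocal imaging of JC10-stained cells (50 000 cells/well slides); DMSO control set to 100 %; triplicates on three independent days.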

Acetylcholinesterase = Acetylcholinesterase (Electrophorus electricus, UniProt O42275); assay: Inhibition of electric eel AChE using acetylthiocholine as substrate by Ellman's method
[13] = Selectivity index, ratio of IC50 for electric eel AChE to IC50 for equine serum BChE
Outline: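 Ratio of IC50 values from modified Ellman spectrophotometric assays with electric eel AChE and equine serum BChE. Each used enzyme at 0.2 U/mL final, acetylthiocholine or butyrylthiocholine at 40 μM, and DTNB at 100 μM. Inhibitors were dissolved in DMSO, diluted in water, and tested at five concentrations in triplicate. IC50 came from regression of v0/vi against inhibitor concentration.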

SH-SY5Y [14] = assay: Neuroprotective activity against MPP+ induced cell death in human SH-SY5Y cells assessed as cell death at 10 uM incubated for 24 hrs by Cas-3, 7 staining based assay; assay type: functional
Outline: (§6)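 Caspase-3/7 activation with Ac-DEVD-AFC substrate after 24 h co-treatment of neuron-like SH-SY5Y with compound and 5 mM MPP+; MPP+ signal set to 100 %; triplicates on at least three independent days.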

SH-SY5Y [15] = assay: Neuroprotective activity against MPP+ induced cell death in human SH-SY5Y cells assessed as cell death at 10 uM by YOPRO-1 staining based assay; assay type: functional
Outline: (§7)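 Neuron-like SH-SY5Y co-treated with compound and 5 mM MPP+ for 24 h; centrifuged at 500 × g, medium replaced by 1 μM YO-PRO1 in PBS for 15 min at room temperature; fluorescence 488/530 nm; MPP+ signal set to 100 %; triplicates on at least three independent days.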

Cholinesterase = Cholinesterase (Equus caballus, UniProt P81908); assay: Inhibition of equine serum BChE using butyrylthiocholine as substrate by Ellman's method
Outline: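 Equine serum BChE (0.2 U/mL final) with 40 μM butyrylthiocholine and 100 μM DTNB, modified Ellman spectrophotometry; compounds from DMSO diluted in water, five inhibitor concentrations; IC50 from regression of v0/vi versus inhibitor concentration; triplicate.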

SH-SY5Y [16] = assay: Inhibition of MPP+ induced mitochondrial depolarization in human SH-SY5Y cells at 0.1 uM incubated for 2 hrs by JC10 staining based confocal laser scanning microscopy; assay type: functional; outline: as §5
SH-SY5Y [17] = assay: Inhibition of MPP+ induced superoxide radical production in human SH-SY5Y cells at 10 uM incubated for 24 hrs by microplate reader assay (reference value: 100%); assay type: functional
Outline: (§8)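 Neuron-like SH-SY5Y co-treated with 5 mM MPP+ and compound for 24 h; centrifuged at 500 × g, medium replaced with 10 μM dihydroethidium in PBS for 30 min, fluorescence 500/580 nm; MPP+ signal set to 100 %; triplicates on at least four independent days.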

SH-SY5Y [18] = assay: Neuroprotective activity against MPP+ induced cell death in human SH-SY5Y cells assessed as cell death at 1 uM incubated for 24 hrs by Cas-3, 7 staining based assay; assay type: functional; outline: as §6
SH-SY5Y [19] = assay: Inhibition of MPP+ induced mitochondrial superoxide radical production in human SH-SY5Y cells at 0.1 to 10 uM incubated for 24 hrs by MitoSOX staining based microplate reader assay; assay type: functional, cell-based; details: dose 0.1-10 µM; outline: as §3
SH-SY5Y [20] = assay: Neuroprotective activity against MPP+ induced cell death in human SH-SY5Y cells assessed as cell death at 1 uM by YOPRO-1 staining based assay; assay type: functional; outline: as §7
SH-SY5Y [21] = assay: Inhibition of MPP+ induced superoxide radical production in human SH-SY5Y cells at 1 uM incubated for 24 hrs by microplate reader assay (reference value: 100%); assay type: functional; outline: as §8
SH-SY5Y [22] = assay: Neuroprotective activity against ATRA-differentiated and MPP+ induced cell death in human SH-SY5Y cells assessed as cell death at 1 uM by LDH release assay (reference value: 100%); assay type: functional; outline: as §4

Chain of Acetylcholinesterase (O42275 whole entry): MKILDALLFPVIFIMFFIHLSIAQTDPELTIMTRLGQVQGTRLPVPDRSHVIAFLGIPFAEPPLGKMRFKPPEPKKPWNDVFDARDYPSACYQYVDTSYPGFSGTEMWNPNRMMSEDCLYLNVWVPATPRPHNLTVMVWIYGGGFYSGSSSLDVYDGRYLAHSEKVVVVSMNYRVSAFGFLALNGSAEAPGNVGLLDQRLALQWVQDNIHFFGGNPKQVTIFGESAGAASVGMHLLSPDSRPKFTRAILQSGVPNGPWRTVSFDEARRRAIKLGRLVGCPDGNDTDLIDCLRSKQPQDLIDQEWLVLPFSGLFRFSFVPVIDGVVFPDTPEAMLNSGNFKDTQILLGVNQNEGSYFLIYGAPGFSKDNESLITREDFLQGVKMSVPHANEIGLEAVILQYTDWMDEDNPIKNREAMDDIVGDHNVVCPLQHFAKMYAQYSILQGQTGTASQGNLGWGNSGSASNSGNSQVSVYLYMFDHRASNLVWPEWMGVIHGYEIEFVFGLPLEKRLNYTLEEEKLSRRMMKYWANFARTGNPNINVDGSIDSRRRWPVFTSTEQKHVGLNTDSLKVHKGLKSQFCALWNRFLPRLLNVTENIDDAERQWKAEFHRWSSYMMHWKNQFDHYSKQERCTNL
Chain of Cholinesterase (P81908 whole entry): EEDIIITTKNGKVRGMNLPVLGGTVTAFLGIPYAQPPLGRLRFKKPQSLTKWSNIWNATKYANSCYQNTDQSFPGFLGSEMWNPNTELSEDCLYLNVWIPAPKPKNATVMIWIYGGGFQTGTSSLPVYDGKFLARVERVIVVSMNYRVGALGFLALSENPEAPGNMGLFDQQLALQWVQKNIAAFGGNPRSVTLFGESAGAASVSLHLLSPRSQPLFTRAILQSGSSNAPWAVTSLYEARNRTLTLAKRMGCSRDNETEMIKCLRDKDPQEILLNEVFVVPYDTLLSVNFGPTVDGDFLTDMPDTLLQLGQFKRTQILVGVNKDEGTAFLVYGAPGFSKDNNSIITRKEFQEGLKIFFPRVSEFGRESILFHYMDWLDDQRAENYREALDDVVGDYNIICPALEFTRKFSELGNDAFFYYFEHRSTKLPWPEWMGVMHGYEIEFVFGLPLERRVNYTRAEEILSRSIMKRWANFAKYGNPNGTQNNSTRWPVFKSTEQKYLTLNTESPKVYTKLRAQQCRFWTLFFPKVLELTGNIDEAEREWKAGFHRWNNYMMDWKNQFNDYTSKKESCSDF

Compound | Activity (SH-SY5Y [3]) [%] | Activity (SH-SY5Y [4]) [%] | Activity (SH-SY5Y [5]) [%] | Activity (SH-SY5Y [6]) [%] | Activity (SH-SY5Y [7]) [%] | Activity (SH-SY5Y [8]) [%] | Activity (SH-SY5Y [9]) [%] | further results
Cc1ccc(Cn2nc(C(=O)N[C@@H]3C(C)(C)[C@@H]4CC[C@@]3(C)C4)cc2-c2ccc(Cl)c(C)c2)cc1 |  |  |  |  |  |  |  | Activity (SH-SY5Y [1]): Non-Toxic; Activity (SH-SY5Y [2]): Toxic
Cc1cccn2c3c(nc12)-c1ccccc1NC31CCC(C)CC1 (configuration not stated) | 91.8 | 65 | 94 | 86 | 64.5 | 53 | 9 | 
Cc1cccn2c3c(nc12)-c1ccccc1NC31CCCC1 | 86.7 | 65.3 | 52.8 | 79.2 | 60.5 | 48 | 8.2 | 
Cc1ccn2c3c(nc2c1)-c1ccccc1NC31CCCC1 | 73.1 | 59 | 68.9 | 86.9 | 48.6 | 31.9 | 10.4 | 
Cc1cccn2c3c(nc12)-c1ccccc1NC3(C)C | 79.6 | 69.9 | 70.8 | 96.6 | 56.4 | 48.6 | 11 | 
Cc1cccn2c3c(nc12)-c1ccccc1NC31CCCCCC1 | 67.2 | 71 | 91.4 | 83.8 | 60.3 | 38.8 | 9.3 | 
c1ccc2c(c1)NC1(CCCCCC1)c1c-2nc2ccccn12 | 45.8 | 69.9 | 73.6 | 74 | 69 | 28.6 | 10.4 | 
Cc1cccn2c3c(nc12)-c1ccccc1NC31CCCCC1 | 77.7 | 66.1 | 45.6 | 76.6 | 61.8 | 44.4 | 9.2 | 
c1ccc2c(c1)NC1(CCCC1)c1c-2nc2ccccn12 | 63.9 | 57.7 | 42.6 | 67.7 | 54.5 | 28.2 | 10.1 | 
CC1CCC2(CC1)Nc1ccccc1-c1nc3ccccn3c12 (configuration not stated) | 67.6 | 64.2 | 97.3 | 82.3 | 64.5 | 33.6 | 12 | 
Brc1ccc2nc3c(n2c1)C1(CCCCC1)Nc1ccccc1-3 | 94.8 | 88.4 | 33.9 | 97.7 | 59.5 | 56.5 | 12.3 | inhibition at 10 µM (SH-SY5Y [10]): 58.8%; Activity (SH-SY5Y [11]): 64.7%; inhibition at 1 µM (SH-SY5Y [12]): 100%; IC50 (Acetylcholinesterase): 20 µM; Ratio IC50 [13]: 1.02; Activity (SH-SY5Y [14]): 55.8%; Activity (SH-SY5Y [15]): 58%; IC50 (Cholinesterase): 19.6 µM; inhibition at 0.1 µM (SH-SY5Y [16]): 91.7%; inhibition at 10 µM (SH-SY5Y [17]): 65.6%
COc1ccc(C(=O)c2c(C)n(CCN3CCOCC3)c3cc(I)ccc23)cc1 |  |  |  |  |  |  |  | Activity (SH-SY5Y [1]): Toxic; Activity (SH-SY5Y [2]): > 12%
CC(=O)N[C@@H](CS)C(=O)O [ACETYLCYSTEINE] |  | 80.8 |  | 95.5 | 37 |  |  | 
CC1CCC2(CC1)Nc1ccccc1-c1nc3ccc(Br)cn3c12 (configuration not stated) | 74.2 | 71.3 | 126.5 | 92.1 | 64 | 52.3 | 9.3 | 
Cc1ccn2c3c(nc2c1)-c1ccccc1NC3(C)C | 65.7 | 62.4 | 59.7 | 86.2 | 52.9 | 46.1 | 13 | 
Cc1ccn2c3c(nc2c1)-c1ccccc1NC31CCCCC1 | 60.8 | 62.6 | 75 | 75.5 | 55.2 | 38.2 | 11.4 | Activity (SH-SY5Y [18]): 52.6%; inhibition (SH-SY5Y [19]): inactive; inhibition at 1 µM (SH-SY5Y [12]): 100%; IC50 (Acetylcholinesterase): 16.4 µM; Activity (SH-SY5Y [20]): 58.1%; Ratio IC50 [13]: 1.57; inhibition at 1 µM (SH-SY5Y [21]): 67.1%; Activity (SH-SY5Y [22]): 65.4%; IC50 (Cholinesterase): 10.4 µM; inhibition at 0.1 µM (SH-SY5Y [16]): 78.7%
Cc1ccn2c3c(nc2c1)-c1ccccc1NC31CCC(C)CC1 (configuration not stated) | 61.6 | 66.8 | 105.9 | 82.4 | 67 | 38.4 | 10.9 | 
Brc1ccc2nc3c(n2c1)C1(CCCCCC1)Nc1ccccc1-3 | 56.5 | 81.4 | 96.4 | 90.7 | 73.5 | 43.5 | 13.5 | 
